Five compounds from ChEMBL document CHEMBL1795252, “New class azaphilone produced by a marine fish-derived Chaetomium globosum. The stereochemistry and biological activities” (Bioorg Med Chem, 2011) can be followed below.

What all share (format): functional, cell-based
One test deals with L1210. As to the kind of experiment: Cytotoxicity against mouse L1210 cells after 72 hrs by MTT assay. Conditions: L1210, 72 h. Summed up: (§1)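 Cells grown in Eagle's MEM with 10% fetal calf serum at 37 °C, 5% CO2. Test material dissolved in DMSO (10 mM stock), diluted in medium to 200, 20 and 2 µM working solutions, combined with cell suspension (1 × 10^5 cells/ml). Incubated 72 h at 37 °C, MTT labeling, formazan dissolved in 20% SDS/0.1 N HCl, absorbance 540 nm. Growth as % of untreated control; triplicate assays; IC50 from semilog plots of averaged data.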
For orientation: Formazan colour is commonly taken as a measure of viable cells.

The next test concerns KB. As to the kind of experiment: Cytotoxicity against human KB cells after 72 hrs by MTT assay. An outline of the steps:
as §1

The subject of another test is HL-60. As to the kind of experiment: Cytotoxicity against human HL60 cells after 72 hrs by MTT assay. Conditions: HL-60, 72 h. Summed up:
as §1

The subject of another test is P388. As to the kind of experiment: Cytotoxicity against mouse P388 cells after 72 hrs by MTT assay. The following applies: P388, 72 h. Summed up: as §1

As for `C/C=C(\C)C(=O)C[C@H]1C2=COC(/C=C/[C@H](C)[C@@H](C)O)=CC2=C(Cl)C(=O)[C@@]1(C)O`, the 50% inhibitory concentration (IC50) turned out to be 1600 nM in the test with L1210, 1200 nM in the test on KB and 1000 nM in the test with HL-60.

Regarding `C/C=C(\C)C(=O)C[C@H]1C2=COC(/C=C/[C@@H](C)[C@@H](C)O)=CC2=C(Cl)C(=O)[C@@]1(C)O` [CHAETOMUGILIN I], the IC50 worked out at 1900 nM with L1210, 2300 nM in the test on KB, 1100 nM with HL-60 and 1100 nM with P388.

`C/C=C(\Cl)C(=O)[C@@](C)(O)[C@H]1CC(=O)C(C)=C2C=C(/C=C/[C@@H](C)[C@@H](C)O)OC=C21` [CHAETOMUGILIN P]: the IC50 in the test on L1210 was found to be 1500 nM; in the test with KB, 1800 nM; in the test on HL-60, 1200 nM; in the test on P388, 700 nM.

With `C[C@H](O)[C@@H](C)/C=C/C1=CC2=C(Cl)C(=O)[C@](C)(O)[C@@H](O)[C@@H]2CO1` [CHAETOMUGILIN R], the IC50 in the test with L1210 stood at 67100 nM; in the test with KB, 67100 nM; in the test with HL-60 it was 51800 nM; in the test with P388, 32000 nM.

In the case of `O=c1[nH]cc(F)c(=O)[nH]1` [FLUOROURACIL], the IC50 turned out to be 1100 nM in the test with L1210, 7700 nM with KB, 2700 nM in the test on HL-60 and 1700 nM with P388.

By IC50 is commonly meant the concentration needed to halve the response being measured. Lower therefore signals greater potency.
